Source: ChEMBL document CHEMBL4665831, “Ultrapotent Inhibitor of Clostridioides difficile Growth, Which Suppresses Recurrence In Vivo” (J Med Chem, 2020)

Key:
Clostridioides difficile [1] = assay: Antimicrobial activity against Clostridioides difficile ATCC BAA 1801 assessed as reduction in microbial growth after 48 hrs by broth microdilution method; format: functional
In short: (§1)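 Broth microdilution: a 0.5 McFarland suspension was diluted in brain heart infusion supplemented (BHIS) broth to ~5 × 10^5 CFU/mL. Agents were serially diluted and plates incubated anaerobically at 37°C for 48 h.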

Clostridioides difficile [2] = assay: Antimicrobial activity against Clostridioides difficile NR-13432 isolate 6 assessed as reduction in microbial growth after 48 hrs by broth microdilution method; format: functional; in short: as §1
Clostridioides difficile [3] = assay: Antimicrobial activity against Clostridioides difficile NR-13435 isolate 9 assessed as reduction in microbial growth after 48 hrs by broth microdilution method; format: functional; in short: as §1
Clostridioides difficile [4] = assay: Antimicrobial activity against Clostridioides difficile NR-32883 P2 assessed as reduction in microbial growth after 48 hrs by broth microdilution method; format: functional; in short: as §1
Clostridioides difficile [5] = assay: Antimicrobial activity against Clostridioides difficile NR-32891 P13 assessed as reduction in microbial growth after 48 hrs by broth microdilution method; format: functional; in short: as §1
Clostridioides difficile [6] = assay: Antimicrobial activity against Clostridioides difficile NR-32895 P19 assessed as reduction in microbial growth after 48 hrs by broth microdilution method; format: functional; in short: as §1
Clostridioides difficile [7] = assay: Antimicrobial activity against Clostridioides difficile NR-32904 P30 assessed as reduction in microbial growth after 48 hrs by broth microdilution method; format: functional; in short: as §1
Clostridioides difficile [8] = assay: Antimicrobial activity against Clostridioides difficile ATCC 43255 assessed as reduction in microbial growth after 48 hrs by broth microdilution method; format: functional; in short: as §1
Enterococcus faecium = assay: Antimicrobial activity against vancomycin-resistant Enterococcus faecium ATCC 700221 assessed as reduction in microbial growth after 48 hrs by CLSI based broth microdilution method; format: functional
In short: (§2)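 CLSI broth microdilution: strains were grown aerobically overnight on tryptone soy agar at 37°C. A 0.5 McFarland suspension was diluted to ~5 × 10^5 CFU/mL in cation-adjusted Mueller-Hinton broth (E. coli) or tryptone soy broth (enterococci), and agents were serially diluted.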

Enterococcus faecalis = assay: Antimicrobial activity against vancomycin-resistant Enterococcus […] ATCC 51299 assessed as reduction in microbial growth after 48 hrs by CLSI based broth microdilution method; format: functional; in short: as §2
Lactobacillus gasseri = assay: Antibacterial activity against Lactobacillus gasseri HM-400 assessed as reduction in microbial growth after 48 hrs by broth microdilution method
In short: (§3)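 Gut commensal MICs by broth microdilution: a 0.5 McFarland suspension was diluted to ~5 × 10^5 CFU/mL in BHIS broth (Bacteroides) or MRS broth (Lactobacillus). Agents were serially diluted and incubated 48 h at 37°C. MIC was read by visual inspection of growth.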

Lactobacillus crispatus [9] = assay: Antibacterial activity against Lactobacillus crispatus HM-103 assessed as reduction in microbial growth after 48 hrs by broth microdilution method; in short: as §3
Lactobacillus crispatus [10] = assay: Antibacterial activity against Lactobacillus crispatus HM-371 assessed as reduction in microbial growth after 48 hrs by broth microdilution method; in short: as §3
Bacteroides fragilis [11] = assay: Antibacterial activity against Bacteroides fragilis HM-711 assessed as reduction in microbial growth after 48 hrs by broth microdilution method; format: organism-based; in short: as §3
Bacteroides fragilis [12] = assay: Antibacterial activity against Bacteroides fragilis HM-709 assessed as reduction in microbial growth after 48 hrs by broth microdilution method; format: organism-based; in short: as §3
Phocaeicola dorei = assay: Antibacterial activity against Bacteroides dorei HM-719 assessed as reduction in microbial growth after 48 hrs by broth microdilution method; format: organism-based; in short: as §3
[13] = biological target: Cyclin-dependent kinase 2 (Homo sapiens, UniProt P24941); assay: Inhibition of human CDK2 expressed in sf9 insect cells
Escherichia coli = assay: Antimicrobial activity against Escherichia coli JW55031 harboring TolC mutant assessed as reduction in microbial growth after 48 hrs by CLSI based broth microdilution method; format: functional; in short: as §2
Clostridioides difficile [14] = assay: Antimicrobial activity against Clostridioides difficile ATCC 43255 assessed as drug resistance by measuring frequency of mutation at 15 times of MIC after 48 hrs; format: functional
Clostridioides difficile [15] = assay: Antimicrobial activity against Clostridioides difficile ATCC 43255 assessed as drug resistance by measuring frequency of mutation at 20 times of MIC after 48 hrs; format: functional
Clostridioides difficile [16] = assay: Antibacterial activity against Clostridioides difficile ATCC 43255 infected in CDI mouse model assessed as survival rate at 10 mg/kg, po for 5 days relative to control; format: functional; conditions: ATCC 43255, po, 120 h, time 5 day
Clostridioides difficile [17] = assay: Antibacterial activity against Clostridioides difficile ATCC 43255 infected in CDI mouse model assessed as bacterial recurrence at 10 mg/kg, po for 5 days and measured on day 21 relative to control; format: functional; conditions: time 21 day

## COc1ccc(Cl)cc1-c1nnc(NC(=O)c2ccc(SC(F)(F)F)cc2)o1
Clostridioides difficile [1]
  MIC: 4.7 µM

## Cc1ncc([N+](=O)[O-])n1CCO [METRONIDAZOLE]
Clostridioides difficile [1]
  MIC: 1.46 µM
Clostridioides difficile [2]
  MIC: 1.46 µM
Clostridioides difficile [3]
  MIC: 0.7 µM
Clostridioides difficile [4]
  MIC: 0.7 µM
Clostridioides difficile [5]
  MIC: 0.7 µM
Clostridioides difficile [6]
  MIC: 1.46 µM
Clostridioides difficile [7]
  MIC: 1.46 µM
Clostridioides difficile [8]
  MIC: 1.46 µM
Enterococcus faecium
  MIC: > 374 µM
Enterococcus faecalis
  MIC: > 374 µM
Lactobacillus gasseri
  MIC: > 373.9 µM
Lactobacillus crispatus [9]
  MIC: > 373.9 µM
Lactobacillus crispatus [10]
  MIC: > 373.9 µM
Bacteroides fragilis [11]
  MIC: 5.84 µM
Bacteroides fragilis [12]
  MIC: 11.68 µM
Phocaeicola dorei
  MIC: 5.84 µM

## Cc1ccc(-c2nnc(NC(=O)c3ccc(SC(F)(F)F)cc3)o2)cc1
Clostridioides difficile [1]
  MIC: 10.5 µM

## O=C(Nc1nnc(-c2cccc(F)c2)o1)c1ccc(SC(F)(F)F)cc1
Clostridioides difficile [1]
  MIC: 0.08 µM

## COc1ccc(-c2nnc(NC(=O)c3ccc(SC(F)(F)F)cc3)o2)cc1
Clostridioides difficile [1]
  MIC: 10.1 µM

## CN1CC[C@H](c2c(O)cc(O)c3c(=O)cc(-c4ccccc4)oc23)[C@H](O)C1
[13]
  IC50: 2400 nM

## GENTAMICIN
Escherichia coli
  MIC: 0.52 µM

## O=C(Nc1nnc(-c2ccc(F)cc2)o1)c1ccc(SC(F)(F)F)cc1
Clostridioides difficile [1]
  MIC: 10.4 µM

## CCc1c(Cl)c(O)c(Cl)c(O)c1C(=O)O[C@H]1[C@H](O)[C@H](OC)[C@H](OC/C2=C\C=C\C[C@H](O)/C(C)=C/[C@H](CC)[C@@H](O[C@@H]3OC(C)(C)[C@@H](OC(=O)C(C)C)[C@H](O)[C@@H]3O)/C(C)=C/C(C)=C/C[C@@H]([C@@H](C)O)OC2=O)O[C@@H]1C [FIDAXOMICIN]
Clostridioides difficile [1]
  MIC: 0.06 µM
Clostridioides difficile [2]
  MIC: 0.06 µM
Clostridioides difficile [3]
  MIC: 0.06 µM
Clostridioides difficile [4]
  MIC: 0.03 µM
Clostridioides difficile [5]
  MIC: 0.01 µM
Clostridioides difficile [6]
  MIC: 0.03 µM
Clostridioides difficile [7]
  MIC: 0.01 µM
Clostridioides difficile [8]
  MIC: 0.01 µM
Lactobacillus gasseri
  MIC: > 60.5 µM
Lactobacillus crispatus [9]
  MIC: > 60.5 µM
Lactobacillus crispatus [10]
  MIC: > 60.5 µM
Bacteroides fragilis [11]
  MIC: > 60.5 µM
Bacteroides fragilis [12]
  MIC: > 60.5 µM
Phocaeicola dorei
  MIC: > 60.5 µM

## O=C(Nc1nnc(-c2ccccc2)o1)c1ccc(SC(F)(F)F)cc1
Clostridioides difficile [1]
  MIC: 5.5 µM

## CN[C@H](CC(C)C)C(=O)N[C@H]1C(=O)N[C@@H](CC(N)=O)C(=O)N[C@H]2C(=O)N[C@H]3C(=O)N[C@H](C(=O)N[C@H](C(=O)O)c4cc(O)cc(O)c4-c4cc3ccc4O)[C@H](O)c3ccc(c(Cl)c3)Oc3cc2cc(c3O[C@@H]2O[C@H](CO)[C@@H](O)[C@H](O)[C@H]2O[C@H]2C[C@](C)(N)[C@H](O)[C@H](C)O2)Oc2ccc(cc2Cl)[C@H]1O [VANCOMYCIN]
Clostridioides difficile [1]
  MIC: 0.7 µM
Clostridioides difficile [2]
  MIC: 0.2 µM
Clostridioides difficile [3]
  MIC: 0.7 µM
Clostridioides difficile [4]
  MIC: 0.4 µM
Clostridioides difficile [5]
  MIC: 0.4 µM
Clostridioides difficile [6]
  MIC: 0.7 µM
Clostridioides difficile [7]
  MIC: 0.7 µM
Clostridioides difficile [8]
  MIC: 0.7 µM
Enterococcus faecalis
  MIC: > 44.2 µM
Escherichia coli
  MIC: > 44.2 µM
Lactobacillus gasseri
  MIC: <= 0.7 uM
Lactobacillus crispatus [9]
  MIC: 1.4 µM
Lactobacillus crispatus [10]
  MIC: 1.4 µM
Bacteroides fragilis [11]
  MIC: 44.2 µM
Bacteroides fragilis [12]
  MIC: 22.1 µM
Phocaeicola dorei
  MIC: 44.2 µM
Clostridioides difficile [14]
  Activity: <1.1 10^-9No_unit
Clostridioides difficile [15]
  Activity: <1.1 10^-9No_unit
Clostridioides difficile [16]
  survival at 10 mg/kg: 100%
Clostridioides difficile [17]
  Activity: 83.3%

## O=C(Nc1nnc(-c2ccccc2F)o1)c1ccc(SC(F)(F)F)cc1
Clostridioides difficile [1]
  MIC: 10.4 µM

## O=C(Nc1nnc(-c2cccc(Cl)c2)o1)c1ccc(SC(F)(F)F)cc1
Clostridioides difficile [1]
  MIC: 0.08 µM

## CC(=O)NC[C@H]1CN(c2ccc(N3CCOCC3)c(F)c2)C(=O)O1 [LINEZOLID]
Enterococcus faecium
  MIC: 3 µM
Enterococcus faecalis
  MIC: 3 µM
Escherichia coli
  MIC: 47.4 µM

## O=C(Nc1nnc(-c2cccs2)o1)c1ccc(SC(F)(F)F)cc1
Clostridioides difficile [1]
  MIC: 1.4 µM

## O=C(Nc1nnc(-c2ccc(C(F)(F)F)cc2)o1)c1ccc(SC(F)(F)F)cc1
Clostridioides difficile [1]
  MIC: 0.29 µM

## CC(C)c1ccc(-c2nnc(NC(=O)c3ccc(SC(F)(F)F)cc3)o2)cc1
Clostridioides difficile [1]
  MIC: 314 µM

## O=C(Nc1nnc(-c2ccc(Cl)cc2Cl)o1)c1ccc(SC(F)(F)F)cc1
Clostridioides difficile [1]
  MIC: 0.07 µM

## O=C(Nc1nnc(-c2ccccn2)o1)c1ccc(SC(F)(F)F)cc1
Clostridioides difficile [1]
  MIC: 21.8 µM

## O=C(Nc1nnc(-c2ccc(Cl)cc2)o1)c1ccc(SC(F)(F)F)cc1
Clostridioides difficile [1]
  MIC: 5 µM

## O=C(Nc1nnc(-c2ccccc2Cl)o1)c1ccc(SC(F)(F)F)cc1
Clostridioides difficile [1]
  MIC: 10 µM

## O=C(Nc1nnc(-c2cccc(C(F)(F)F)c2)o1)c1ccc(SC(F)(F)F)cc1
Clostridioides difficile [1]
  MIC: 0.04 µM

## COc1cccc(-c2nnc(NC(=O)c3ccc(SC(F)(F)F)cc3)o2)c1
Clostridioides difficile [1]
  MIC: 10.1 µM
